# Assay results gathered from unrelated publications.
# Target: Serine/threonine-protein kinase TAO1 (TAOK1, Homo sapiens, UniProt Q7L7X3)
# Sequence (Q7L7X3 1-1001, as in one of the studies): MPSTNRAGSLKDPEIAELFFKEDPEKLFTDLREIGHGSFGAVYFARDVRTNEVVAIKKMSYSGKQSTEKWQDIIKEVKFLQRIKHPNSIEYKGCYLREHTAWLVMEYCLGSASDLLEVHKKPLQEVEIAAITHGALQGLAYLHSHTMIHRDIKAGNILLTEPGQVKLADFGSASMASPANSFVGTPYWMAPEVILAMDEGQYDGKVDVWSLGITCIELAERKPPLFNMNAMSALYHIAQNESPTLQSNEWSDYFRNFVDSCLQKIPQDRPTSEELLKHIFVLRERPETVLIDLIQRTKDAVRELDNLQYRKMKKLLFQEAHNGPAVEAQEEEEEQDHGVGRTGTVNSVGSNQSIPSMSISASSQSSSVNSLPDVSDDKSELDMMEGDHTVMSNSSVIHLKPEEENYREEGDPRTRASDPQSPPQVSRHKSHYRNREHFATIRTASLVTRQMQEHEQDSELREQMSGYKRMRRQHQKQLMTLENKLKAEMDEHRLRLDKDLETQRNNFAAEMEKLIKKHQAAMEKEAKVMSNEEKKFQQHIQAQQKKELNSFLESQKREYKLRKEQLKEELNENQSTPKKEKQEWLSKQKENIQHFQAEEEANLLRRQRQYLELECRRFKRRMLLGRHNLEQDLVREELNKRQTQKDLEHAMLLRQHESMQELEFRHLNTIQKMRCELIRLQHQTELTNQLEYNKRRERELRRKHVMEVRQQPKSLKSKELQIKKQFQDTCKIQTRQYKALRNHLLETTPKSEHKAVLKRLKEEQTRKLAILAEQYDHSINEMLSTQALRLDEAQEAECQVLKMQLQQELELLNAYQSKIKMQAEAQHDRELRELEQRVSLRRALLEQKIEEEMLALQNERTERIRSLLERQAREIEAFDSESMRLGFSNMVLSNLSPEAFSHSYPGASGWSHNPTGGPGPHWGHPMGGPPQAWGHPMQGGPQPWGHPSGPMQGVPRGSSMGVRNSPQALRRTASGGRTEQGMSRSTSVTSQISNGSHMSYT
SMILES,effect on,action,method,concentration,quantity,result
Cc1c(C(=O)O)cc(-c2ccc(C3CCNCC3)cc2)c2ccc(-c3ccc(C(F)(F)F)cc3)cc12,binding,,competition with immobilised ligand,1 µM,remaining binding,100%
CCN(CC)c1ccc(C2=NNC(=O)CC2C)cc1[N+](=O)[O-] (stereo not drawn),enzyme activity,inhibitor,,10 µM,remaining activity,115%
Nc1ncnc2occ(-c3ccc(NC(=O)Nc4cc(C(F)(F)F)ccc4F)cc3)c12,cell-free assay,inhibitor,,20 µM,remaining signal,0.3%
CCN(CC)CCNC(=O)c1c(C)[nH]c(/C=C2\C(=O)Nc3ccc(F)cc32)c1C,cell-free assay,,,0.5 µM,remaining signal,71.5%
CN1CC(Oc2cnc(C#N)cc2-c2ccn3nc(NC(=O)C4CC4)cc3c2)C1,enzyme activity,inhibitor,,1 µM,inhibition,-1%
FC(F)(F)Oc1cccc(-c2cnc3ccc(-c4ccncc4)nn23)c1,enzyme activity,inhibitor,radiometric,1 µM,activity vs control,83%
Cc1ccc(C(=O)NCc2ccsc2)cc1C#Cc1cn(C(C)C)c2ncnc(N)c12,enzyme activity,inhibitor,,1 µM,activity vs control,48%
COc1cc(Cl)c(C(=O)N[C@@H](CN[C@H]2CC[C@@H](N)CC2)Cc2ccc(C#N)cc2)cc1-c1ccc(CN[C@H](C)c2ccc(C)cc2)o1,enzyme activity,inhibitor,,1 µM,remaining activity,97%
CNC(=O)c1cc(Oc2ccc(NC(=O)Nc3ccc(Cl)c(C(F)(F)F)c3)cc2)ccn1,cell-free assay,,,0.5 µM,remaining signal,82%
CCCOc1ccc(OC)c(F)c1C(=O)c1ccc(C(=O)N[C@@H]2CNC[C@H]2NC(=O)c2ccc3[nH]ncc3c2)cc1,enzyme activity,inhibitor,,10 µM,remaining activity,74%
Nc1nc(Nc2ccc(S(N)(=O)=O)cc2)sc1C(=O)c1ccccc1[N+](=O)[O-],enzyme activity,inhibitor,,0.1 µM,inhibition,60 to 66%
CO[C@@H](C)c1c(Nc2ccc([C@H](N(C)C(=O)C3CCS(=O)(=O)CC3)C(F)(F)F)cc2)cnc2cc(Cl)nn12,cell-free assay,,competition with immobilised ligand,1 µM,remaining binding,100%
O=C(Nc1cnn(-c2csc(C(=O)NC3COC3)c2)c1)Nc1ccccc1Cl,enzyme activity,inhibitor,,5 µM,remaining activity,122%
CS(=O)(=O)c1cc(C2(NC(=O)c3cncc4c3cnn4-c3ccc(F)cc3)CC2)ccn1,cell-free assay,,competition with immobilised ligand,1 µM,remaining binding,94%
COc1cc(Nc2cnc(C#N)c(O[C@H](C)CN(C)C)n2)ncc1-c1cnn(C)c1,enzyme activity,inhibitor,radiometric,1 µM,remaining activity,87%
CN(C)C(=O)Cn1cc(-c2nc(C3(c4ccc(-c5cnc(N)nc5)cc4)CC3)no2)cn1,cell-free assay,,competition with immobilised ligand,1 µM,remaining binding,86%
Cc1cnc(NC2CCOCC2)nc1-n1cnc(C(=O)NC(CN)c2cc(F)cc(Cl)c2)c1 (stereo not drawn),enzyme activity,inhibitor,radiometric,1 µM,remaining activity,67%
Cc1cc(C)c(-n2ccn3nc(-c4cccnc4)cc23)cc1NC(=O)c1cc(C#N)cc(S(F)(F)(F)(F)F)c1,cell-free assay,,competition with immobilised ligand,0.1 µM,remaining binding,45.2%
Oc1cccc(-c2nc(N3CCOCC3)c3oc4ncccc4c3n2)c1,enzyme activity,inhibitor,,10 µM,remaining activity,84%
O=C(N1CCS(=O)(=O)CC1)N1C[C@H](c2ccc(OC(F)(F)F)cc2)C[C@H](c2nc(C3CC3)no2)C1,cell-free assay,,competition with immobilised ligand,1 µM,remaining binding,100%
Clc1ccc(Nc2nnc(Cc3ccncc3)c3ccccc23)cc1,cell-free assay,,,0.5 µM,remaining signal,98.7%
